The values that follow come from publication PMC7423752 (Acta biomaterialia, 2020).

The term Kd denotes the equilibrium constant for the complex coming apart. Broadly, the IC50 is the concentration that inhibits the measured activity by half. What is called Ki is a measure of affinity in units of concentration, obtained from inhibition or displacement.

The conditions of data set [1]: cited from earlier work.
Data set [2] deals with PSMA-positive prostate cancer C4–2 cells. Kind of data set: Cellular uptake of the micelle in cell monolayers. The note with it: 0.5 and 1 h incubation. It is filed as cell-based. The method in brief:
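C4–2 cells seeded at 2×10^5 per well 24 h ahead. They were exposed at 37°C for 0.5 and 1 h to micelles with or without the PSMA ligand, or to free test compound. Cells were then PBS-washed and RIPA-lysed. Part of the lysate went to BCA protein assay; the rest was treated with 4N NaOH (RT, 1 h), neutralised with phosphate buffer and DCM-extracted. Uptake was normalised to total protein; mean ± SD, n = 3.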

The target of data set [3] is PSMA. The note with it: read-out: Kd to PSMA; cited from earlier work.
For data set [4], the system named is PSMA. The note with it: cited from earlier work.

Consider `CO[C@H]1C(=O)[C@]2(C)[C@@H](OC)C[C@H]3OC[C@@]3(OC(C)=O)[C@H]2[C@H](OC(=O)c2ccccc2)[C@]2(O)C[C@H](OC(=O)[C@H](O)[C@@H](NC(=O)OC(C)(C)C)c3ccccc3)C(C)=C1C2(C)C` [cabazitaxel, Cabazitaxel], for which, in data set [1], the water solubility result is “very low”. Besides, the “cellular uptake, rank among groups” value in data set [2] is “lowest uptake”.
As for `O=C(O)CCC(NC(=O)NC(CCC(=O)O)C(=O)O)C(=O)O` (centres unmarked) [DUPA, 2-[3-(1,3-dicarboxypropyl)ureido]pentanedioic acid], the Kd in data set [3] is 14 nM. The concentration for half-maximal inhibition (IC50) in data set [4] (read-out: IC50 towards PSMA) is 47 nM. Further, the Ki in data set [4] (read-out: Ki towards PSMA) was 8 nM.
